Measured values taken from ChEMBL document CHEMBL1133105, “Antimalarial, antitrypanosomal, and antileishmanial activities and cytotoxicity of bis(9-amino-6-chloro-2-methoxyacridines): influence of the linker” (J Med Chem, 2000).
pIC50: −log10 of the molar value.

Tests used:
Leishmania infantum [1] = assay: Percentage of activity against Leishmania infantum 6.25 uM; format: functional
Method in brief: (§1)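 Starch-stimulated mouse peritoneal macrophages, 30 000/well, infected after 24 h with spleen-derived L. infantum amastigotes (10:1) together with 2-fold drug dilutions (12.5–1.56 µM). Incubated 7 days at 37 °C, 5% CO2. Wright-stained slides scored microscopically as % reduction of total parasite load or of infected macrophages. Uninfected treated cultures judged microscopically for macrophage toxicity.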

Leishmania infantum [2] = assay: Percentage of activity against Leishmania infantum at 1.56 uM; format: functional; method in brief: as §1
Leishmania infantum [3] = assay: Percentage of activity against Leishmania infantum at 12.5 uM Concentration; Toxic upon mouse primary peritoneal macrophages; format: functional, organism-based; method in brief: as §1
Leishmania infantum [4] = assay: Percentage of activity against Leishmania infantum at 3.13 uM; format: functional; method in brief: as §1
MRC5 [5] = assay: Cytotoxicity on MRC-5 cells at 12.5 uM; format: functional; conditions: Homo sapiens
Method in brief: (§2)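 MRC-5 human diploid embryonic lung cells seeded at 5 000/well, washed after 24 h, then given 2-fold drug dilutions (25, 12.5, 6.25, 3.13 µM) in RPMI + 5% FCS, final DMSO below 0.5%. Incubated 7 days at 37 °C, 5% CO2. MTT colorimetric read-out, scored as % reduction of absorbance at 540 nm versus untreated controls.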

MRC5 [6] = assay: Cytotoxicity on MRC-5 cells at 25 uM; format: functional; conditions: Homo sapiens; method in brief: as §2
MRC5 [7] = assay: Cytotoxicity on MRC-5 cells at 3.13 uM; format: functional; conditions: Homo sapiens; method in brief: as §2
MRC5 [8] = assay: Cytotoxicity on MRC-5 cells at 6.25 uM; format: functional; conditions: Homo sapiens; method in brief: as §2
Plasmodium falciparum = assay: In vitro sensitivity for Plasmodium falciparum FcB1R; format: functional, organism-based
Method in brief: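 Asynchronous P. falciparum cultures in human erythrocytes (0.5% parasitemia, 1% haematocrit) exposed to serially diluted drug for 24 h at 37 °C. [3H]hypoxanthine (0.5 µCi/well) then added for a further 24 h. Uptake compared with drug-free controls on the same plate. IC50 taken from the concentration–response curve, averaged over independent experiments. DMSO ≤0.1%.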

Trypanosoma cruzi [9] = assay: Percentage of activity against Trypanosoma cruzi at 1.56 uM; format: functional
Method in brief: (§3)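 Mouse peritoneal macrophages, 30 000/well, infected after 24 h with about 100 000 T. cruzi trypomastigotes per well plus 2-fold drug dilutions (12.5–1.56 µM). Incubated 4 days at 37 °C, 5% CO2. Methanol-fixed, Giemsa-stained and scored microscopically as % reduction of total parasite load (free trypomastigotes plus intracellular amastigotes) versus untreated controls.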

Trypanosoma cruzi [10] = assay: Percentage of activity against Trypanosoma cruzi at 12.5 uM; Toxic upon mouse primary peritoneal macrophages; format: functional, organism-based; method in brief: as §3
Trypanosoma cruzi [11] = assay: Percentage of activity against Trypanosoma cruzi at 3.13 uM; format: functional; method in brief: as §3
Trypanosoma cruzi [12] = assay: Percentage of activity against Trypanosoma cruzi at 6.25 uM Concentration; format: functional; method in brief: as §3
Trypanosoma brucei [13] = assay: Percentage of activity against Trypanosoma brucei at 6.25 uM; format: functional
Method in brief: (§4)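 Bloodstream-form T. brucei in HMI-9 medium, 10 000 parasites/well, exposed to 12.5, 6.25, 3.13 and 1.56 µM drug for 4 days. Read-out is % inhibition of parasite multiplication. Macrophage toxicity judged on mouse primary peritoneal macrophages.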

Trypanosoma brucei [14] = assay: Percentage of activity against Trypanosoma brucei at 12.5 uM; format: functional; method in brief: as §4
Trypanosoma brucei [15] = assay: Percentage of activity against Trypanosoma brucei at 1.56 uM; format: functional; method in brief: as §4
Trypanosoma brucei [16] = assay: Percentage of activity against Trypanosoma brucei at 3.13 uM; format: functional; method in brief: as §4
Trypanosoma cruzi [17] = assay: Percentage of activity against Trypanosoma cruzi at 12.5 uM; format: functional; method in brief: as §3
Leishmania infantum [18] = assay: Percentage of activity against Leishmania infantum at 6.25 uM; Toxic upon mouse primary peritoneal macrophages; format: functional, organism-based; method in brief: as §1

SMILES	Antileishmanial activity (% reduction of parasite load) (Leishmania infantum [1]) [%]	Antileishmanial activity (% reduction of parasite load) (Leishmania infantum [2]) [%]	Cytotoxicity (Leishmania infantum [3])	Percent antileishmanial activity (reduction of parasite load) (Leishmania infantum [4]) [%]	cytotoxicity at 12.5 µM (MRC5 [5]) [%]	cytotoxicity at 25 µM (MRC5 [6]) [%]	cytotoxicity at 3.13 µM (MRC5 [7]) [%]	cytotoxicity at 6.25 µM (MRC5 [8]) [%]	pIC50 (Plasmodium falciparum)	Parasite load reduction (Trypanosoma cruzi [9]) [%]	Cytotoxicity (Trypanosoma cruzi [10])	Reduction of T. cruzi parasite load (Trypanosoma cruzi [11]) [%]	Reduction of T. cruzi parasite load (Trypanosoma cruzi [12]) [%]	Inhibition of parasite multiplication (Trypanosoma brucei [13]) [%]	Inhibition of parasite multiplication (Trypanosoma brucei [14]) [%]	Percent inhibition of parasite multiplication (Trypanosoma brucei [15]) [%]	Parasite growth inhibition (Trypanosoma brucei [16]) [%]	T. cruzi parasite load reduction (Trypanosoma cruzi [17]) [%]	Cytotoxicity (Leishmania infantum [18])
COc1ccc2nc3cc(Cl)ccc3c(NCCCN(CCCNc3c4ccc(Cl)cc4nc4ccc(OC)cc34)C(=O)C(COCc3ccccc3)NC(=O)OC(C)(C)C)c2c1 (stereo unspecified)	90	40	Toxic	70	100	100	100	100	6.86	0	Toxic	40	80	100	100	100	100		
COc1ccc2nc3cc(Cl)ccc3c(NCCCCCCCCCCCCNc3c4ccc(Cl)cc4nc4ccc(OC)cc34)c2c1	80	0	Toxic	40	20	100	0	0	6.75	0		0	40	100	100	70	100	90	
COc1ccc2nc3cc(Cl)ccc3c(NCCCN(CCCNc3c4ccc(Cl)cc4nc4ccc(OC)cc34)C(=O)CCN3CCNCC3)c2c1	0	0	Toxic	0	0	15	0	0	< 6.30	0		0	0	100		95	99	90	
COc1ccc2nc3cc(Cl)ccc3c(NCCCCCCCCCCNc3c4ccc(Cl)cc4nc4ccc(OC)cc34)c2c1	90	20	Toxic	70	80	90	0	0	7.24	0		40	70	100	100	100	100	99	
COc1ccc2nc3cc(Cl)ccc3c(NCCCN(CCCNc3c4ccc(Cl)cc4nc4ccc(OC)cc34)C(=O)C(CNC(=O)OCC3c4ccccc4-c4ccccc43)NC(=O)OC(C)(C)C)c2c1 (stereo unspecified)	95	20	Toxic	70	60	68	55	57	7.15	0	Toxic	20	90	100		100	100		
COc1ccc2nc3cc(Cl)ccc3c(NCCCN(CCCNc3c4ccc(Cl)cc4nc4ccc(OC)cc34)C(=O)C(CCCCNC(=O)OCC3c4ccccc4-c4ccccc43)NC(=O)OC(C)(C)C)c2c1 (stereo unspecified)	40	0	Toxic	0	90	100	20	80	6.56	0	Toxic	20	80	100	100	100	100		
COc1ccc2nc3cc(Cl)ccc3c(NCCCN(CCCNc3c4ccc(Cl)cc4nc4ccc(OC)cc34)C(=O)C(CNC(=O)OC(C)(C)C)NC(=O)OC(C)(C)C)c2c1 (stereo unspecified)	99	80	Toxic	95	50	70	43	48	7.26	0	Toxic	40	80	100		100	100		
COc1ccc2nc3cc(Cl)ccc3c(NCCCN(CCCNc3c4ccc(Cl)cc4nc4ccc(OC)cc34)C(=O)CNC(=O)C(C)NC(=O)OC(C)(C)C)c2c1 (stereo unspecified)		0	Toxic	0	71	100	31	41	6.36	0	Toxic	0	40	100		100	100		Toxic
COc1ccc2nc3cc(Cl)ccc3c(NCCCN(CCCNc3c4ccc(Cl)cc4nc4ccc(OC)cc34)C(=O)C(CC(=O)OC3CCCCC3)NC(=O)OC(C)(C)C)c2c1 (stereo unspecified)	80	20	Toxic	60	100	100	40	100	7.51	0		20	70	100	100	100	100	98	
COc1ccc2nc3cc(Cl)ccc3c(NCCCCCCCCNc3c4ccc(Cl)cc4nc4ccc(OC)cc34)c2c1	95	70	Toxic	90	100	100	20	100	7.72	70	Toxic	90	98	100	100	100	100		
